High-throughput results from PubChem BioAssay.
A selection: hits, their analogues and other compounds. The true share with any hit is near 2.5%.
IMP-1 inh: blocks Pseudomonas aeruginosa IMP-1 metallo-beta-lactamase; 290,000 compounds, 0.45% hits; inhibition, % at 5.6 µM; AID 1556; purified IMP-1, nitrocefin hydrolysis, epi-absorbance fluorescence;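 active = inhibition above the mean plus 3 SD of all compounds in the same screening run, cut at about 4.5% in these data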
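Test system: recombinant IMP-1 enzyme, purified / Medium: HEPES buffer pH 7.1 with ZnSO4 and Brij 35 / Doses: single dose, 5.6 µM / Times: 25 °C, 15 min preincubation, 25 min reaction / Detection: Epi-absorbance via hydrolysed-nitrocefin quenching of white-plate fluorescence, 480/530 nm, EDTA stop / Evaluation: percent inhibition from optical density relative to buffer-blank wells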
dFosB act: activators of mouse delta FosB homodimer. P13346. purified delta FosB, TAMRA-CDK5 oligo fluorescence polarization; percent of positive-control signal above neutral wells. activation, % at 25 µM. 340,000 compounds, 0.99% hits;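 active = mean activation above about 17%, with every replicate also reaching it, limit read from the data, passing the limit was not always enough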
VIM-2 inh: blocks Pseudomonas aeruginosa VIM-2 metallo-beta-lactamase; AID 1527; purified VIM-2, nitrocefin hydrolysis, epi-absorbance fluorescence; 290,000 compounds, 0.89% hits; inhibition, % at 5.6 µM;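 active = inhibition above the mean of all tested compounds plus 3 SD, cutoff set per screening run, cut at about 7.5% in these data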;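 note: red hydrolysis product quenches plate fluorescence so inhibitors raise well fluorescence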
HTR2A ag: agonists of mouse serotonin 5-HT2A receptor (HTR2A); P35363; CHO-K1 mHTR2A beta-arrestin complementation, luminescence; percent of 30 µM serotonin response; activation, % at 7.6 µM; 360,000 compounds, 0.66% hits;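 active = activation above a run cutoff, the mean activation of all tested compounds plus 3 SD, cut at about 14% in these data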
Target sequence (P35363 whole entry, looked up): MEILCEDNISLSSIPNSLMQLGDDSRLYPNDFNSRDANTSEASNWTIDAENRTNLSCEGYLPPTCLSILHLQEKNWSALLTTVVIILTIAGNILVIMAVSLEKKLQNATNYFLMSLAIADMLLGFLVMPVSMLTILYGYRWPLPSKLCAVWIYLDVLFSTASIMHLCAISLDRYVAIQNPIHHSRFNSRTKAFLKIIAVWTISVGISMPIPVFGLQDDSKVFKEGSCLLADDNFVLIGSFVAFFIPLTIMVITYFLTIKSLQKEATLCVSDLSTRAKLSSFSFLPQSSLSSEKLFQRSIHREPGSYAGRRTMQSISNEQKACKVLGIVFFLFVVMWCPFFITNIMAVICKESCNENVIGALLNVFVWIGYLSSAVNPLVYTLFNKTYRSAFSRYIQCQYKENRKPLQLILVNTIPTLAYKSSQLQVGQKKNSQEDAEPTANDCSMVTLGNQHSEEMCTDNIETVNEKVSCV
Each line names hits and unclear results; the compound was inactive in the other large screens.

CN(Cc1cccc(Cl)c1Cl)C(=O)c1ccccc1SCC(=O)N1CCCC1	none (no result: IMP-1 inh, VIM-2 inh)
CCS(=O)(=O)Nc1cccc(-c2ccc3nnc(-c4cccnc4)n3n2)c1	VIM-2 inh 8.9
CSCC[C@H](NC(=O)Cc1c(C)c2cc3c(C)c(C)oc3cc2oc1=O)C(=O)N[C@@H](C(=O)O)c1ccccc1	none (no result: IMP-1 inh, dFosB act, VIM-2 inh)
Cc1ccc(N2C(=O)C3ON(c4ccccc4)C(CC(C)C)C3C2=O)cc1 (stereo not drawn)	none
CCOC(=O)/C=c1\s/c(=C\c2ccc3c(c2)OCCO3)c(=O)n1CC(=O)NCC1CCCO1 (stereo not drawn)	IMP-1 inh 4.7
CCOc1nc(Nc2ccc(OC)c(Cl)c2)nc(OCC)n1	VIM-2 inh 10.0
CCc1nn(CC(=O)NCCCN(CC)Cc2ccccc2)c(=O)c2cc3sccc3n12	none
Cc1c(C)c2c(OCC(=O)NCc3ccco3)cc3c(c2oc1=O)CCC(C)(C)O3	none
Cc1c(C)n(CCN(C)C)c2ccc(C(=O)OCCN(C)C)cc12	dFosB act 20
O=C(Nc1ccc(N2CCOCC2)cc1)NC1CCCCC1	HTR2A ag 15
CCCCCCNC(=O)O[C@H]1Cn2c(=O)ccc(=O)n2[C@@H]2CN(S(=O)(=O)c3ccc(C)cc3)C[C@]12O	none (no result: IMP-1 inh, dFosB act, VIM-2 inh)
O=C1c2cccc3c([N+](=O)[O-])ccc(c23)C(=O)N1O	VIM-2 inh 8.8
Cn1cc(/C=C2\SC(=O)NC2=S)c2ccccc21	IMP-1 inh 5.3
Cc1ccc2nc(C)c3c(c2c1)N(c1ccc(F)cc1)CC3	VIM-2 inh 11
NC(=O)CC(NC(=O)Cc1ccc(Br)cc1)c1ccc(NCC2CC2)c([N+](=O)[O-])c1 (stereo not drawn)	none (no result: IMP-1 inh, VIM-2 inh)
COC(=O)c1cc(-c2ccc(OC)c(OC)c2)c2c(=O)[nH]c(=O)n(C)c2n1	VIM-2 inh 9.4
COc1ccc(NC(=O)NN2CCN(C)CC2)cc1	none
CS(=O)(=O)Nc1ccc(-c2ccc(/C=C3\SC(N)=NC3=O)o2)cc1	VIM-2 inh 8.8
CSCC[C@H](NC(=O)C1CCN(S(=O)(=O)c2ccccc2)CC1)C(=O)NC1CC1	none
NC(=O)C1(Nc2ccc(Br)cc2)CCCC1	none (no result: IMP-1 inh, VIM-2 inh)
Cc1c(O)ccc2c3c(c(=O)oc12)CCC(C)C3 (stereo not drawn)	none
Cc1c(CC(=O)N[C@@H](C)C(=O)O)c(=O)oc2c(C)c3occ(-c4ccccc4)c3cc12	VIM-2 inh 10.1
O=C(COC(=O)c1ccncc1)Nc1cccc2ccccc12	none (no result: IMP-1 inh, VIM-2 inh)
NCCCC[C@@H](C(=O)NCCCCCCCCCCC(=O)N1CCNCC1)n1cc(CCCC(=O)O)nn1	none (no result: IMP-1 inh, VIM-2 inh)
CC(NS(=O)(=O)c1ccc2c(c1)C(C)(C)C(=O)N2C)c1ccccc1 (stereo not drawn)	none
CCCCSCCCNC(=O)c1ccc(CS(=O)(=O)c2ccccc2OC)o1	none
Cc1ccccc1C(=O)NCC(=O)OC(C)C(=O)Nc1cccc(S(=O)(=O)N2CCOCC2)c1 (stereo not drawn)	none (no result: IMP-1 inh, VIM-2 inh)
COC(=O)c1ccccc1NC1=C/C(=N\S(=O)(=O)c2ccc(C(=O)O)cc2)c2ccccc2C1=O	none
O=C(CCN1C(=O)/C(=C\c2ccco2)SC1=S)Nc1ccc(C(=O)O)c(O)c1	IMP-1 inh 8.0
NS(=O)(=O)c1ccc(NC(=O)CCCCCN2C(=O)c3ccccc3C2=O)cc1	none (no result: IMP-1 inh, VIM-2 inh)
COc1ccc(-c2sc(C(=O)c3ccc(Cl)cc3Cl)cc2CC(=O)O)cc1	VIM-2 inh 10.7
Cc1oc2c(c1C(=O)NCc1cccnc1)C(=O)c1ccccc1C2=O	VIM-2 inh 9.2 (no result: dFosB act, HTR2A ag)
Cc1ccc(S(=O)(=O)N2[C@@H](c3ccc(C(C)(C)C)cc3)C(C(=O)O)=CC[C@H]2c2ccc(Cl)cc2)cc1	none (no result: IMP-1 inh, VIM-2 inh)
COc1ccc(NC(=O)CN(C)C(=O)Cc2ccsc2)cc1	IMP-1 inh 5.0
COc1ccc(C2c3[nH]c4ccccc4c3CCN2Cc2cccn2-c2ncccn2)cc1C (stereo not drawn)	dFosB act 32.2
Cc1cc(C)nc(/N=C(\N)Nc2ccc(S(=O)(=O)Nc3nccc(C)n3)cc2)n1	none
CCc1nc2ccc(C(=O)NCCOc3ccc(OC)cc3)cn2c1N(C)C(=O)Cc1ccccc1	none (no result: IMP-1 inh, dFosB act, VIM-2 inh)
COc1cccc(CN2CCNC(=O)C2CC(=O)O)c1OC (stereo not drawn)	HTR2A ag 14.5
CN(CC(=O)N1CCc2ccccc2C1)c1ccccc1	none
C=CCc1c(C)[nH]c(=S)c(C#N)c1C	IMP-1 inh 9.3
Cc1ccc(C)c(S(=O)(=O)N2CCN(C(=O)[C@@H]3CCCN3C(=O)c3cccs3)CC2)c1	none (no result: IMP-1 inh, VIM-2 inh)
Cc1c(Cc2ccccc2)c(=O)oc2c(CN(C)C)c(O)c(Cl)cc12	IMP-1 inh 4.7
COc1cc(CCC(=O)N2CCN(c3ccccc3)CC2)cc(OC)c1OC	none
CCN(CC)CCN(C(=O)c1ccc(C(=O)c2ccccc2)cc1)c1nc2cc3c(cc2s1)OCO3	dFosB act 48
CN(C)c1ccc(/C=C2\CCC/C(=C\c3ccccc3)C2=O)cc1	none
O=C(Nc1ccc2c(c1)OCCO2)C(c1ccnc2ccccc12)N1CCC(Cc2ccccc2)CC1 (stereo not drawn)	none (no result: IMP-1 inh, dFosB act, VIM-2 inh)
CCNC(=O)C1(C)CCN(Cc2cccc(C(F)(F)F)c2)C1 (stereo not drawn)	none (no result: IMP-1 inh, dFosB act, VIM-2 inh)
Cc1ccc(NC(=O)c2ccc(S(=O)(=O)NCc3ccco3)cc2)nc1	none (no result: IMP-1 inh, VIM-2 inh)
CC(C)Sc1nc2ccccc2n2cnnc12	VIM-2 inh 11
CCOc1ccc(C(=O)CCC(=O)N(CC)CC(=O)Nc2c(F)cccc2F)cc1	none (no result: IMP-1 inh, VIM-2 inh)
CN(C)c1cc(Nc2cccc(O)c2)c([N+](=O)[O-])c2nonc12	none
CCOC(=O)C1=C(C)N=c2s/c(=C/c3cccc([N+](=O)[O-])c3O)c(=O)n2C1c1ccccc1 (stereo not drawn)	VIM-2 inh 8.1
COc1cc(OC)cc(C(=O)NNC(=O)NC2CCCCC2)c1	none
Cc1cc(NC(=O)CN2C(=O)/C(=C/c3cccc(Br)c3)SC2=S)no1	dFosB act 19
O=C(COC(=O)c1cccc(S(=O)(=O)N2CCCC2)c1)Nc1cccc(Br)c1	none (no result: IMP-1 inh, dFosB act, VIM-2 inh)
CCn1cc(C(=O)O)c(=O)c2cc(S(=O)(=O)N(C)C)ccc21	VIM-2 inh 8.7
Cc1cc(C)cc(NC(=O)CN(c2ccc(F)cc2)S(C)(=O)=O)c1	IMP-1 inh 7.4
COc1cc(NS(=O)(=O)c2cc(NC(C)=O)ccc2OC)c(OC)cc1NC(=O)c1ccccc1	none (no result: IMP-1 inh, VIM-2 inh)
COc1ccc(C23CC4CC(CC(C4)C2)C3)cc1C(=O)NCCN(C)C	none
O=C(COc1cccc(Cl)c1)Nc1ccccc1N1CCCCC1	none (no result: IMP-1 inh, VIM-2 inh)
Cc1oc(C(=O)O)cc1COc1ccc2c3c(c(=O)oc2c1C)CCC3	none
COc1ccc(Cc2c(C3CCCCC3)nc3c(C)cc(Br)cn23)c(C)c1	none (no result: IMP-1 inh, dFosB act, VIM-2 inh)
CCOc1ccc(N2C(=O)C3Sc4[nH]c(=O)sc4C(/C=C/c4ccccc4)C3C2=O)cc1 (stereo not drawn)	IMP-1 inh 8.0
CCN(CC)CCn1c2ccccc2c2cnc(N=CN(C)C)c(C#N)c21	dFosB act 29.4
